Here are results for four compounds from ChEMBL document CHEMBL4811231, “Discovery and structural optimization of 3-O-β-chacotriosyl oleanane-type triterpenoids as potent entry inhibitors of SARS-CoV-2 virus infections” (Eur J Med Chem, 2021).

Calls of active or inactive are those of the source. No cut-off for these calls is given here.

The experiment concerns Vesicular stomatitis virus. The experiment is described as follows: Antiviral activity against pseudotype VSV harbouring glycoprotein infected human 293T/ACE2 cells assessed as inhibition of viral infection measured after 48 hrs by luciferase reporter gene assay. It is filed as functional, organism-based. In short, it runs like this: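 293T-ACE2 cells (20,000/well) were seeded and treated 24 h later with graded compound concentrations mixed with pseudovirus supernatant, then incubated 48 h. The HIV-based pseudovirus (pNL4-3.Luc.R-E-) carried SARS-CoV-2 S or VSV-G and was made by co-transfecting HEK293T cells; supernatant was harvested at 48 h and filtered (0.45 µm). Read-out was luciferase activity in cell lysates. Sal-C was the positive control.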
A general note: In a reporter assay the amount or activity of a reporter protein is the signal.
Turning to `C[C@@H]1O[C@@H](O[C@H]2[C@H](O[C@H]3CC[C@]4(C)[C@H]5CC=C6[C@@H]7CC(C)(C)CC[C@]7(C(=O)NCc7ccccc7)CC[C@@]6(C)[C@]5(C)CC[C@H]4C3(C)C)O[C@H](CO)[C@@H](O[C@@H]3O[C@@H](C)[C@H](O)[C@@H](O)[C@H]3O)[C@@H]2O)[C@H](O)[C@H](O)[C@H]1O`, the inhibition result was “inactive”. For `C[C@@H]1O[C@@H](O[C@H]2[C@H](O[C@H]3CC[C@]4(C)[C@H]5CC=C6[C@@H]7CC(C)(C)CC[C@]7(C(=O)NCc7ccccc7F)CC[C@@]6(C)[C@]5(C)CC[C@H]4C3(C)C)O[C@H](CO)[C@@H](O[C@@H]3O[C@@H](C)[C@H](O)[C@@H](O)[C@H]3O)[C@@H]2O)[C@H](O)[C@H](O)[C@H]1O`, the inhibition result is “inactive”. The value for `C[C@@H]1O[C@@H](O[C@H]2[C@H](O[C@H]3CC[C@]4(C)[C@H]5CC=C6[C@@H]7CC(C)(C)CC[C@]7(C(=O)NCc7cccs7)CC[C@@]6(C)[C@]5(C)CC[C@H]4C3(C)C)O[C@H](CO)[C@@H](O[C@@H]3O[C@@H](C)[C@H](O)[C@@H](O)[C@H]3O)[C@@H]2O)[C@H](O)[C@H](O)[C@H]1O` was “inactive”; that for `COc1ccccc1NC(=O)[C@]12CCC(C)(C)C[C@H]1C1=CC[C@@H]3[C@@]4(C)CC[C@H](O[C@@H]5O[C@H](CO)[C@@H](O[C@@H]6O[C@@H](C)[C@H](O)[C@@H](O)[C@H]6O)[C@H](O)[C@H]5O[C@@H]5O[C@@H](C)[C@H](O)[C@@H](O)[C@H]5O)C(C)(C)[C@@H]4CC[C@@]3(C)[C@]1(C)CC2` was “inactive”.
